High-throughput results as filed in PubChem BioAssay.
This is a sample that favours compounds with a hit; in the whole collection about 3.4% have one here.
CHT allo act: CHT positive allosteric modulators, primary screen, cell-based, membrane potential dye, choline EC20; High affinity choline transporter 1 (Homo sapiens), Q9GZV3; CHT-expressing cells; hits give high values; LV-AA mutant CHT in HEK293 cells; B-score at 10 µM; 0.49% of 310,000 active; AID 488977, 2010;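 active = initial fluorescence not abnormally high and integrated response B-score, plate-corrected, over 3 SD above library mean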
IMP-1 inhibitor: IMP-1 metallo-beta-lactamase inhibitors, primary screen, biochemical, epi-absorbance readout, Pseudomonas aeruginosa enzyme. purified IMP-1, nitrocefin hydrolysis, epi-absorbance fluorescence. metallo-beta-lactamase IMP-1 (Pseudomonas aeruginosa). inhibition, % at 5.6 µM. AID 1556, 2009. 0.45% of 290,000 active;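 active = inhibition above the mean plus 3 SD of all compounds in the same screening run, cut at about 4.5% in these data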;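 also: 0% = IMP-1 with DMSO and 100% = DMSO wells lacking enzyme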
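System: Purified recombinant IMP-1 metallo-beta-lactamase enzyme | Measured by: Fluorescence quenching readout, ex 480/em 530 nm | Replication: Singlicate | Incubation: 15 min preincubation plus 25 min reaction at 25 °C | Evaluation: Percent inhibition from optical density relative to buffer-blank wells | Benchmarks: DMSO with and without IMP-1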
CHT inh: inhibitors of human choline transporter CHT. 0.86% of 310,000 active. High affinity choline transporter 1 (Homo sapiens), Q9GZV3. CHT-expressing cells, membrane potential dye, choline response; hits give low values. B-score at 10 µM;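 active = B-score over 3 SD under the library average, and starting fluorescence ratio not unusually high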;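 also: choline stimulus applied at its EC90 after an EC20 pre-addition; B-score computed on integrated fluorescence ratio after choline addition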
VIM-2 inhibitor: VIM-2 metallo-beta-lactamase inhibitors, primary screen, biochemical, epi-absorbance readout, Pseudomonas aeruginosa enzyme; purified VIM-2, nitrocefin hydrolysis, epi-absorbance fluorescence; inhibition, % at 5.6 µM; 0.89% of 290,000 active; AID 1527, 2009;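 active = inhibition above the mean of all tested compounds plus 3 SD, cutoff set per screening run, cut at about 7.5% in these data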;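 also: red hydrolysis product quenches plate fluorescence so inhibitors raise well fluorescence; 0% = enzyme with DMSO and 100% = DMSO without enzyme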
ANO1 block: TMEM16A chloride channel inhibitors, primary screen, cell-based, HTS | 1.2% of 310,000 active | AID 588511, 2011 | HEK293 TMEM16A/YFP iodide influx fluorescence, ionomycin | normalized B-score (activity score, 25-100; higher = stronger inhibition) at 10 µM;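 active = ratio plate-corrected score three or more library SD toward inhibition, starting fluorescence score within five deviations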;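 also: score derived from kinetic fluorescence span divided by baseline fluorescence per well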
ANO1 activ: TMEM16A chloride channel activators or potentiators, primary screen, cell-based, HTS; Anoctamin-1 (Mus musculus), Q8BHY3; HEK293 TMEM16A/YFP-H148Q/I152L, iodide quench fluorescence; hits give low values; B-score at 10 µM; 0.3% of 340,000 active; AID 623877, 2012;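 active = fluorescence-ratio B-score plate-corrected deviation score at least 3 library SD below zero, with starting fluorescence score within 5 deviations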;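 also: channel opened by trigger with iodide after compound preincubation; score built on the fluorescence ratio of max minus min over baseline; more negative score means more quench and so TMEM16A activation or potentiation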
VIM-2 confirm: P. aeruginosa VIM-2 enzyme inhibition – biochemical, epi-absorbance, HTS, confirmation. shares compounds with IMP-1 inhibitor. purified VIM-2 enzyme, nitrocefin absorbance. inhibition, % at 5.6 µM. 73% of 200 active. AID 1860, 2009; in the data active = inhibition above about 8%;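 also: 0% = enzyme with vehicle and 100% = no enzyme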
TEM-1 inh 2: Serine beta-lactamase TEM-1 inhibition, biochemical epi-absorbance counter-screen for IMP-1/VIM-2 inhibitor program | 50% of 200 active | inhibition, % at 5.6 µM | TEM-1 beta-lactamase, nitrocefin absorbance inhibition | AID 2184, 2009 | shares compounds with IMP-1 inhibitor; in the data active = inhibition above about 0.66%
IMP-1 inh conf: IMP-1 metallo-beta-lactamase inhibitors, confirmation, biochemical, epi-absorbance, hits shared with VIM-2 screen; inhibition, % at 5.6 µM; purified IMP-1 enzyme, absorbance substrate hydrolysis; 60% of 200 active; AID 2189, 2009; shares compounds with IMP-1 inhibitor; in the data active = inhibition above about 4.9%;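 also: 0% = enzyme with vehicle and 100% = vehicle without enzyme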
Numbers without * were called inactive; i = inactive; x = no result given.

SMILES	CHT allo act	IMP-1 inhibitor	CHT inh	VIM-2 inhibitor	ANO1 block	ANO1 activ	VIM-2 confirm	TEM-1 inh 2	IMP-1 inh conf
COc1ccc(N=Nc2nc3cc(Br)c(Br)cc3n2C)c(OC)c1	i	9.3*	i	10*	i	i	3	5.6*	-1
CC(=O)N1CCN(c2ccc(NC(=O)c3ccc4c(c3)OCCO4)cc2)CC1	i	0	i	-2	i	i	x	x	x
O=C1C2C(c3ccccc3)C=CC(c3ccccc3)C2C(=O)N1c1ccncc1 (stereo unspecified)	i	65*	i	25*	i	i	11*	-1	29*
CC(=O)c1ccc(C(=O)Nc2sc3c(c2C(N)=O)CCN(Cc2ccccc2)C3)cc1	i	5.5*	i	8.8*	i	i	5	5.7*	3
CN(C)S(=O)(=O)c1ccc(Cl)c(C(=O)NNC(=O)c2ccc3c(c2)OCO3)c1	x	x	x	x	x	i	x	x	x
O=C(CNC(=O)c1ccco1)OCc1ccccc1F	x	x	x	x	x	i	x	x	x
CCOC(=O)/C(=C\C=C1/Sc2ccccc2N1CC)C(C)=O	i	7.8*	i	8.5*	i	i	7	0.7*	4
CCCn1c(NC(=O)c2ccc([N+](=O)[O-])o2)nc2ccccc21	i	x	i	x	i	i	x	x	x
Cc1c(O)ccc(C(=O)CN2CCN(Cc3ccc4c(c3)OCO4)CC2)c1O	i	87*	i	91*	i	i	-1	-6	-2
O=C(Nc1cccc(O)c1)c1ccc(NC(=O)C2CCCO2)cc1 (stereo unspecified)	i	-3	i	-2	i	i	x	x	x
O=C(O)c1c(C(=O)O)c(-c2ccc(Cl)c(Cl)c2)n2c1CSC2	i	4.9*	i	57*	i	x	55*	-1	3
Cc1cc(C)c(C#N)c(Nc2cccc(C)c2C)n1	i	-4	i	0	i	i	x	x	x
CN(C)c1ccc(C(=O)N2CCCC(N3CCN(Cc4ccc5c(c4)OCO5)CC3)C2)cc1 (stereo unspecified)	i	-2	i	-2	i	i	x	x	x
CCOc1cccc(C(=O)Nc2ccc3c(c2)OCCO3)c1	i	1	i	2	i	i	x	x	x
CCCCC(Sc1nc(N)c(NC(=O)c2ccco2)c(=O)[nH]1)C(=O)O (stereo unspecified)	i	12*	i	12*	i	i	25*	1.7*	36*
O=C(Nc1ccc(C(F)(F)F)cc1)c1ccc(NC(=O)C2CCCO2)cc1 (stereo unspecified)	i	16*	i	9.1*	i	i	9.9*	-2	9.8*
CCN(CC)CCOC(=O)c1ccc(N/C=C(/C#N)c2nc(-c3cc4ccccc4oc3=O)cs2)cc1	i	13*	i	42*	i	i	52*	-5	11*
O=C(c1ccc(NC(=O)C(c2ccccc2)c2ccccc2)cc1)c1ccc(C(=O)O)c(C(=O)O)c1	i	-5	i	-2	i	i	x	x	x
COc1cccc(NC(=O)n2ncc3c(C)cccc32)c1	i	-2	i	-2	i	i	x	x	x
Cc1nc(NCCCN2CCOCC2)c2cnn(-c3ccccc3)c2n1	x	x	x	x	x	i	x	x	x
CN1/C(=C\C=C2/SC(=S)N(CC(=O)O)C2=O)C(C)(C)c2ccccc21	i	17*	i	11*	i	i	23*	21*	21*
